The values below come from ChEMBL document CHEMBL1126644, “Structure-activity relationships in the trans-hexahydroindolo[4,3-ab]phenanthridine ("benzergoline") series. 2. Resolution, absolute configuration, and dopaminergic activity of the selective D1 agonist CY 208-243 and its implication for an "extended rotamer-based dopamine receptor model"” (1993).

The nature of assay [1]: In vitro potency against adenylate cyclase in bovine retina. The assay is classed as tissue-based. An outline of the steps:
(§1)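 Dopamine-sensitive adenylate cyclase assay on bovine retina tissue. Values are means of two to six independent experiments, each run in triplicate.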

The species entered for a further assay is Bos taurus. Put plainly: In vitro percent maximal stimulation relative to dopamine (125 uM) in bovine retina. The assay is classed as functional. An outline of the steps: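 Bovine retina adenylate cyclase stimulation, expressed as a percentage of the maximal effect produced by 125 μM dopamine.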
The species entered for assay [2] is Rattus norvegicus. Put plainly: Tested in vitro for percent maximal inhibition in rat striatal slices (% of control) expressed as change of S2/S1 versus control at 1 uM.
The species named for assay [3] is Rattus norvegicus. Put plainly: In vitro potency in rat striatal slices by electrically evoked acetylcholine release. The assay is classed as functional.
For assay [4], the species on record is Rattus norvegicus. Description: Tested in vitro for percent maximal inhibition in rat striatal slices (% of control) expressed as change of S2/S1 versus control at 1 uM. This is another data set of the same source.
Assay [5] can be described thus: Compound was evaluated for in vitro potency against adenylate cyclase in bovine retina. The class given is tissue-based. Put shortly: as §1

Structures are written as SMILES.

A word on the inhibition: it is the share of the control response that was lost under treatment. A high value points to a response far below the control.

For `Oc1ccc([C@@H]2CNCc3ccccc32)cc1O`, the pD2 in assay [1] turned out to be 6. Moreover, the “Relative to DA” value in the assay listed under Bos taurus came out at 86%. The molecule further returned an inhibition at 1 µM in the assay listed under Rattus norvegicus [2] of 0%.

On to `CN1CCC[C@@H]2c3cccc4[nH]cc(c34)C[C@H]21`, for which the pD2 in assay [1] was found to be 5.2; in the assay filed under Rattus norvegicus [3], 7.5. For the same molecule, the “Relative to DA” value in the assay listed under Bos taurus is 24%. The inhibition at 1 µM in the assay listed under Rattus norvegicus [2] came out at 30%.

With `CN1CCC[C@@H]2Cc3c(O)cccc3C[C@H]21`, the pD2 turned out to be 6.15 in assay [1] and 7.3 in the assay listed under Rattus norvegicus [3]. The “Relative to DA” value in the assay listed under Bos taurus was 14%. At 1 µM the inhibition in the assay filed under Rattus norvegicus [2] was 62%.

With `CN1Cc2ccccc2[C@@H]2c3cccc4[nH]cc(c34)C[C@H]21` (racemic) [listing 1 of 2 here], the “Relative to DA” value in the assay filed under Bos taurus is 57%. For the same molecule, in the assay listed under Rattus norvegicus [4], the inhibition at 1 µM was found to be 0%.

`CN1Cc2ccccc2[C@@H]2c3cccc4[nH]cc(c34)C[C@H]21` (racemic) [listing 2 of 2 here] came in with a pD2 in assay [1] of 6.1.

Take `CN1Cc2ccccc2[C@@H]2c3cccc4[nH]cc(c34)C[C@H]21` (stereo in doubt) [listing 1 of 2 here]: the “Relative to DA” value in the assay filed under Bos taurus worked out at 68%.

The molecule `CN1Cc2ccccc2[C@@H]2c3cccc4[nH]cc(c34)C[C@H]21` (stereo in doubt) [listing 2 of 2 here] had a pD2 in assay [5] of 6.9.

With `CN1Cc2ccccc2[C@@H]2c3cccc4[nH]cc(c34)C[C@H]21` (stereo in doubt; (+)-1), in the assay filed under Bos taurus, the “Relative to DA” value stood at 0%.

Take `CN1CCc2cccc3c2[C@H]1Cc1ccc(O)c(O)c1-3` [APOMORPHINE]: the pD2 in assay [1] came to 6.2; in the assay listed under Rattus norvegicus [3] it was 7.5. For the same molecule, in the assay filed under Bos taurus, the “Relative to DA” value was 38%. 1 µM produced 85% inhibition in the assay listed under Rattus norvegicus [2].

Turning to `Oc1cc2c(cc1O)C(c1ccccc1)CNCC2` (centres undefined) [SKF-38393], the pD2 in assay [1] was 6.6. For the same molecule, the “Relative to DA” value in the assay filed under Bos taurus came to 58%. In the assay listed under Rattus norvegicus [2], this molecule yielded an inhibition at 1 µM of 0%.
